ChEMBL document CHEMBL1138529, “Efficacy, pharmacokinetics, and metabolism of tetrahydroquinoline inhibitors of Plasmodium falciparum protein farnesyltransferase” (Antimicrob Agents Chemother, 2007)
Active and inactive are the calls of the source.

What was measured:
[1] = Inhibition of alpha1 adrenergic receptor at 10 uM
How it was run: (§1)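 Radioligand displacement screen at a 10 μM test concentration, run by a contract lab across a panel of 50 receptors, pharmacologically active ion channels and transporters. The read-out is the decrease in specific radiolabeled ligand binding, expressed as a percentage. A decrease above 50% was considered significant.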

[2] = system: Rattus norvegicus; assay: Toxicity in Sprague-Dawley rat at 50 mg/kg, po; assay type: organism-based; set-up: dose 50 mg/kg, route oral; conditions: in vivo
How it was run: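 Female Sprague-Dawley rats, 10-12 weeks, three per group. 50 mg/kg oral gavage in 3% EtOH-7% Tween 80-90% normal saline. Saphenous vein plasma sampled over time, and animals observed for adverse reactions.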

[3] = biological target: Type-1 angiotensin II receptor (Homo sapiens) (UniProt P30556); assay: Inhibition of angiotensin AT1 receptor at 10 uM
Chain of Type-1 angiotensin II receptor (Homo sapiens) (P30556 whole entry): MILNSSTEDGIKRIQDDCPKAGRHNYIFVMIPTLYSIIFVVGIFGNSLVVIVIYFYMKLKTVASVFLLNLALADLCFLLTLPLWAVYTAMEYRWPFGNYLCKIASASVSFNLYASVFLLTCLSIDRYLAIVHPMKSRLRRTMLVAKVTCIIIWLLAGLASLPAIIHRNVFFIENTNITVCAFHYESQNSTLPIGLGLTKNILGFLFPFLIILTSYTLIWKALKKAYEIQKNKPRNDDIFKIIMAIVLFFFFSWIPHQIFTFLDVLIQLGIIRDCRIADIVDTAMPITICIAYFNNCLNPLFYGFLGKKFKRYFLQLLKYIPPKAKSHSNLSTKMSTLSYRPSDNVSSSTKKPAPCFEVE
How it was run: (§2)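 Radioligand displacement at a contract lab across a panel of 50 receptors, ion channels and transporters, single test concentration 10 μM; loss of specific ligand binding reported as percent, with >50% decrease counted as significant.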

[4] = system: Salmonella typhimurium; assay: Genotoxicity in Salmonella enterica serovar Typhimurium TA100 assessed as increase in number of revertants in presence of rat liver S9 fraction by Ames test; assay type: toxicity, organism-based; conditions: salmonella enterica subsp. enterica serovar typhimurium
How it was run: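 Liquid-culture Ames assay run by a contractor: S. Typhimurium TA98 and TA100 exposed for 96 h in histidine-free medium, with and without rat liver S9, at 5, 10, 50 and 100 μM (plus higher concentrations); growth read spectrophotometrically by pH-indicator colour change. Parallel bacterial cytotoxicity assay at same concentrations.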

[5] = biological target: Delta-type opioid receptor (Homo sapiens) (UniProt P41143); assay: Inhibition of delta opioid receptor at 10 uM; how it was run: as §2
[6] = biological target: Neuromedin-K receptor (Homo sapiens) (UniProt P29371); assay: Inhibition of NK3 receptor at 10 uM
Chain of Neuromedin-K receptor (Homo sapiens) (P29371 whole entry): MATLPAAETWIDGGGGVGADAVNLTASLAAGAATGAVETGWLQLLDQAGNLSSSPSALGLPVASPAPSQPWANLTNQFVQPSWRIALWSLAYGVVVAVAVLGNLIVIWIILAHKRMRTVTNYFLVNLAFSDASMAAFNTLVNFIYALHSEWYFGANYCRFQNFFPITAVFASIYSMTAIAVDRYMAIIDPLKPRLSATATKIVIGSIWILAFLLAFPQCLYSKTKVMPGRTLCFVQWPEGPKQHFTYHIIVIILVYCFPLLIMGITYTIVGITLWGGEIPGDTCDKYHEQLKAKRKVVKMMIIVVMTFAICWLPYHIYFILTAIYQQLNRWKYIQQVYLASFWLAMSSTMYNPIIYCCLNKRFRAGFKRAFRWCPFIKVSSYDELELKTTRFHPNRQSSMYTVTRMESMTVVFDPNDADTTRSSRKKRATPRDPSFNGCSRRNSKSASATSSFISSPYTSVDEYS
How it was run: (§3)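 Radioligand displacement screen by a contractor across 50 receptors, ion channels and transporters, test compound at 10 μM; decrease in specific ligand binding expressed as percentage, with >50% decrease taken as significant.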

[7] = biological target: 5-hydroxytryptamine receptor 3A (Homo sapiens) (UniProt P46098); assay: Inhibition of 5HT3 receptor at 10 uM; how it was run: as §3
Chain of 5-hydroxytryptamine receptor 3A (Homo sapiens) (P46098 whole entry): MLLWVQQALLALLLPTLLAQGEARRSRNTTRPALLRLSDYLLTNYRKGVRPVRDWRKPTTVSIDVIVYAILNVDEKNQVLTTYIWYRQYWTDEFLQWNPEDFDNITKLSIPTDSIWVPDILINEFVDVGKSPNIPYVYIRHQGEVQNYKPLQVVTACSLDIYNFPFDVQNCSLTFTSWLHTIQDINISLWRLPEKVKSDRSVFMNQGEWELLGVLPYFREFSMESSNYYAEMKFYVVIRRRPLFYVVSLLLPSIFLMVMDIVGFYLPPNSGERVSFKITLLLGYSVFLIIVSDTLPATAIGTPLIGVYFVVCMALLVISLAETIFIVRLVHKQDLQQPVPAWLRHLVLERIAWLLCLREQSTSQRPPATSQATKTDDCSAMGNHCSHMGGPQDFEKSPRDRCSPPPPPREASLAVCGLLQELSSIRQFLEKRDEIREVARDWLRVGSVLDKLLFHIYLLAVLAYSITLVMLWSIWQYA

[8] = biological target: 5-hydroxytryptamine receptor 5A (Homo sapiens) (UniProt P47898); assay: Inhibition of 5HT5A receptor at 10 uM; how it was run: as §3
Chain of 5-hydroxytryptamine receptor 5A (Homo sapiens) (P47898 whole entry): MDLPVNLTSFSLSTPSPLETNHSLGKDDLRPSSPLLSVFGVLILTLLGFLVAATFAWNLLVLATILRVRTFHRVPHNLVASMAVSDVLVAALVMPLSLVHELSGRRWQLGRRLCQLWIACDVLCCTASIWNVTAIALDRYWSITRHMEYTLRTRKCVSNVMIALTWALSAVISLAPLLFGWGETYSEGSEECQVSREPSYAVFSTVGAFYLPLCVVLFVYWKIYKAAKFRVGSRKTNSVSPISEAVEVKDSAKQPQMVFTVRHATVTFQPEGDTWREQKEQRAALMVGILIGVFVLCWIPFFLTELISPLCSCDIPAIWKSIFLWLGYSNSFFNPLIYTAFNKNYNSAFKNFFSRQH

[9] = Permeability from apical to basolateral side in human Caco-2 cells; assay type: ADME, cell-based; conditions: read-out: permeability
[10] = Elimination half life in Sprague-Dawley rat at 2 mg/kg, iv; assay type: ADME, organism-based; set-up: dose 2 mg/kg, route intravenous; conditions: in vivo, read-out: beta t1/2
How it was run: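 Three female Sprague-Dawley rats per group (10–12 weeks), jugular-vein catheterized; 2 mg/kg in 3% EtOH-7% Tween 80-90% normal saline given through the catheter. Plasma drawn from the catheter at set times, acetonitrile extraction with internal standard, LC/MS quantification.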

[11] = biological target: Galanin receptor type 2 (Homo sapiens) (UniProt O43603); assay: Inhibition of Galanin receptor type 2 at 10 uM; how it was run: as §3
Chain of Galanin receptor type 2 (Homo sapiens) (O43603 whole entry): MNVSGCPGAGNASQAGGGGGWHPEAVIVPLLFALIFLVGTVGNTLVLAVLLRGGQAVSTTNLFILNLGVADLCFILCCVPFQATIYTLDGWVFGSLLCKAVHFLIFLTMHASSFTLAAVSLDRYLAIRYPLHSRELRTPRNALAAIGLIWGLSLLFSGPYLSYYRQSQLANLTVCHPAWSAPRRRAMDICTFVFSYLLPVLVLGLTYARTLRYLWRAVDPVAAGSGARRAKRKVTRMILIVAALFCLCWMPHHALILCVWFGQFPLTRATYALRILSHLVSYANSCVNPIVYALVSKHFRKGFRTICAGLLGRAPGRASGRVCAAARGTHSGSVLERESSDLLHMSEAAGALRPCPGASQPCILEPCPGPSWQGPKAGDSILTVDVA

[12] = biological target: Melanocortin receptor 4 (Homo sapiens) (UniProt P32245); assay: Inhibition of MC4 receptor at 10 uM; how it was run: as §3
Chain of Melanocortin receptor 4 (Homo sapiens) (P32245 whole entry): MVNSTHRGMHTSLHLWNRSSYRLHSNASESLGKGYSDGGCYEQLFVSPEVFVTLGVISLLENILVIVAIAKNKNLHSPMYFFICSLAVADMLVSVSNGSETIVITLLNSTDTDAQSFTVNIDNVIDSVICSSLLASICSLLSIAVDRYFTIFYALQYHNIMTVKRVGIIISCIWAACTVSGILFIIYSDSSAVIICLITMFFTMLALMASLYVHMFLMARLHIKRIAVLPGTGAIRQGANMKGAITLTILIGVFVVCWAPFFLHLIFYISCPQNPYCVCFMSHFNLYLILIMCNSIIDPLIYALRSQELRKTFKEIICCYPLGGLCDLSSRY

[13] = biological target: D(2) dopamine receptor (Homo sapiens) (UniProt P14416); assay: Inhibition of dopamine D2S receptor at 10 uM; how it was run: as §2
[14] = system: Salmonella typhimurium; assay: Toxicity against Salmonella enterica serovar Typhimurium TA98; assay type: organism-based, Salmonella enterica subsp. enterica serovar Typhimurium; conditions: in vivo
How it was run: (§4)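 Ames fluctuation test in S. Typhimurium TA98 (frameshift) and TA100 (base substitution), with and without rat liver S9. Tested at 5, 10, 50 and 100 μM plus higher concentrations, 48 wells each, in histidine-free liquid medium for 96 h. Growth read spectrophotometrically by pH-indicator color change. Bacterial cytotoxicity assayed in parallel at the same concentrations.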

[15] = biological target: Adenosine A2A receptor (Homo sapiens) (UniProt P29274); assay: Inhibition of adenosine A2A receptor at 10 uM
Chain of Adenosine A2A receptor (Homo sapiens) (P29274 whole entry, looked up): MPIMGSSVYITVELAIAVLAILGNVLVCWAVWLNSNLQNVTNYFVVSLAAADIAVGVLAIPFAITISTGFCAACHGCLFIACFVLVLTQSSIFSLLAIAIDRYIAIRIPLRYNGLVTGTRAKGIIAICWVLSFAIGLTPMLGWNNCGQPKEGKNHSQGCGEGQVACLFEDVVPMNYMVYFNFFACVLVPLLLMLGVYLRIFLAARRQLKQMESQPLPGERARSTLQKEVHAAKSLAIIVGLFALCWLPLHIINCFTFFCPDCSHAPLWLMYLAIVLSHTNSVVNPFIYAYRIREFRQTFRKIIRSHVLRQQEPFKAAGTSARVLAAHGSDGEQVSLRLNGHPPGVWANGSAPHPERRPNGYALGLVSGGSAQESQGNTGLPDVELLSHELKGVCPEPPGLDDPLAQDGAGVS

[16] = system: Plasmodium berghei; assay: Antiplasmodial activity as reduced parasitaemia against Plasmodium berghei NK65 infected Sprague-Dawley rat at 50 mg/kg every 8 hrs peroral dose for 3 days
[17] = biological target: 5-hydroxytryptamine receptor 2A (Homo sapiens) (UniProt P28223); assay: Inhibition of 5HT2A receptor at 10 uM; how it was run: as §3
Chain of 5-hydroxytryptamine receptor 2A (Homo sapiens) (P28223 whole entry): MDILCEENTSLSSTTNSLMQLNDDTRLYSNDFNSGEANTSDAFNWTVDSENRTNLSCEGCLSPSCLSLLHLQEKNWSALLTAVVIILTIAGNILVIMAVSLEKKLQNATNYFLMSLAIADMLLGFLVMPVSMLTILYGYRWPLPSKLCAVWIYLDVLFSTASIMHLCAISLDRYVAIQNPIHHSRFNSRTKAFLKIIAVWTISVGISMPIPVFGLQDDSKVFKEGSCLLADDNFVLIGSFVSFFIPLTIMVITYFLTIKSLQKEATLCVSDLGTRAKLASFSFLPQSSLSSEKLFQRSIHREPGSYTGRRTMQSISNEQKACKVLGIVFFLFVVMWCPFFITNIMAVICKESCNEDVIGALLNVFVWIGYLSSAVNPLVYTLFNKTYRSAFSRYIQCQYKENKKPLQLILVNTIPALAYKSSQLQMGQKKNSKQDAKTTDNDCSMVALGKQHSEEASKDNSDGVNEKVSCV

[18] = biological target: Neuropeptide Y receptor type 2 (Homo sapiens) (UniProt P49146); assay: Inhibition of neuropeptide Y2 receptor at 10 uM; how it was run: as §2
Chain of Neuropeptide Y receptor type 2 (Homo sapiens) (P49146 whole entry): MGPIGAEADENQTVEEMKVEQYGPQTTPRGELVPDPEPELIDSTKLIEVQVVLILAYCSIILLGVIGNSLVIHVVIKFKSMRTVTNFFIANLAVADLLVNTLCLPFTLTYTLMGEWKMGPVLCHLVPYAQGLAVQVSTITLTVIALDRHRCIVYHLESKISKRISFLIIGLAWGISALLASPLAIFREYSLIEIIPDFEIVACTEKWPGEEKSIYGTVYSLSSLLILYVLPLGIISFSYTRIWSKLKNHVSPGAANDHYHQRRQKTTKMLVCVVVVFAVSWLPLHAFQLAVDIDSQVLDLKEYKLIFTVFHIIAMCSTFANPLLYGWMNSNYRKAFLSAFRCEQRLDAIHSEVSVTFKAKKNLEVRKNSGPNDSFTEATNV

[19] = AUC in Sprague-Dawley rat at 50 mg/kg, po; assay type: ADME, organism-based; set-up: dose 50 mg/kg, route oral; conditions: plasma
How it was run: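 Three female BALB/c mice (lines for mice, 8–10 weeks) or three female Sprague-Dawley rats (10–12 weeks) per group; 50 mg/kg oral gavage in 3% EtOH-7% Tween 80-90% normal saline. Plasma sampled at set times (tail bleed in mice, saphenous vein in rats), extracted with acetonitrile plus internal standard, quantified by LC/MS; AUC as mean of three animals.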

[20] = biological target: Neuropeptide Y receptor type 1 (Homo sapiens) (UniProt P25929); assay: Inhibition of neuropeptide Y1 receptor at 10 uM; how it was run: as §2
Chain of Neuropeptide Y receptor type 1 (Homo sapiens) (P25929 whole entry): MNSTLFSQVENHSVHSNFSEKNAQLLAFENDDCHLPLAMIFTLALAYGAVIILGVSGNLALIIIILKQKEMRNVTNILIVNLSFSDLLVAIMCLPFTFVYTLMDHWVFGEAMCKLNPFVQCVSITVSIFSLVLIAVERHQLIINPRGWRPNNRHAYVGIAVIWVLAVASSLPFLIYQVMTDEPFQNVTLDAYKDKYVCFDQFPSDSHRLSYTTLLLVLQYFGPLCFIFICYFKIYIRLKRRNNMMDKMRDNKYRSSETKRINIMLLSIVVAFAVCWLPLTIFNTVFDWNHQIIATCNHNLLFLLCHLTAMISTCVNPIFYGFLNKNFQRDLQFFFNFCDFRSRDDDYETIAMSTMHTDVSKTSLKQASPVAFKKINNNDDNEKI

[21] = biological target: Neurotensin receptor type 1 (Homo sapiens) (UniProt P30989); assay: Inhibition of NTS1 receptor at 10 uM; how it was run: as §3
Chain of Neurotensin receptor type 1 (Homo sapiens) (P30989 whole entry): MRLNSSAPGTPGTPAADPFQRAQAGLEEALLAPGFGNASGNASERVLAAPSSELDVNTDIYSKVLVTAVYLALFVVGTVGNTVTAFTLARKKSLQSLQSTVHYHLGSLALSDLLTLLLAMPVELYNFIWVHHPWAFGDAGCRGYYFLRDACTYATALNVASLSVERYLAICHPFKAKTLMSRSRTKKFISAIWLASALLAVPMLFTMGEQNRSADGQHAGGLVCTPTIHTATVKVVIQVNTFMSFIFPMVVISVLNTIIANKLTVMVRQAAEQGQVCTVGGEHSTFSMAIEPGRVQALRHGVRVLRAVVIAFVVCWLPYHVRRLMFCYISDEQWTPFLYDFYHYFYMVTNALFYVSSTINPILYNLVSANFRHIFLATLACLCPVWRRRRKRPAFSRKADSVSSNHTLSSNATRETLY

[22] = Cmax in Sprague-Dawley rat at 50 mg/kg, po; assay type: ADME, organism-based; set-up: dose 50 mg/kg, route oral; conditions: in vivo
How it was run: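 50 mg/kg by oral gavage in 3% EtOH-7% Tween 80-90% normal saline to groups of three females (BALB/c mice, 8–10 weeks, tail bleed; Sprague-Dawley rats, 10–12 weeks, saphenous vein). Plasma extracted with acetonitrile/internal standard, LC/MS; means of three animals. Oral elimination half-life depends on absorption rate as well as elimination.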

[23] = Inhibition of Sodium channel site 2 at 10 uM; how it was run: as §1
[24] = system: Salmonella typhimurium; assay: Toxicity against Salmonella enterica serovar Typhimurium TA100; assay type: organism-based, Salmonella enterica subsp. enterica serovar Typhimurium; conditions: in vivo; how it was run: as §4
[25] = biological target: C-X-C chemokine receptor type 2 (Homo sapiens) (UniProt P25025); assay: Inhibition of CXCR2 receptor at 10 uM; how it was run: as §3
Chain of C-X-C chemokine receptor type 2 (Homo sapiens) (P25025 whole entry): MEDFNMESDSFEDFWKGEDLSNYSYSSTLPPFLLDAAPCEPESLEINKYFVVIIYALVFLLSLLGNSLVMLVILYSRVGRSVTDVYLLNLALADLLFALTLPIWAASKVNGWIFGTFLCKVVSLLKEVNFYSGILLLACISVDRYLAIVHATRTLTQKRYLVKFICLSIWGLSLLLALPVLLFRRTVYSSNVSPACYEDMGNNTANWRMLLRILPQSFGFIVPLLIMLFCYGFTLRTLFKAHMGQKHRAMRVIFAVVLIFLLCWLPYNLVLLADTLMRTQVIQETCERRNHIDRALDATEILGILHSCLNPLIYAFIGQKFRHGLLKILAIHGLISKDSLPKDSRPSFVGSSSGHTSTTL

[26] = system: Rattus norvegicus; assay: Toxicity in Plasmodium berghei NK65 infected Sprague-Dawley rat assessed as effect on blood counts at 50 mg/kg, perorally administered every 8 hrs for 3 days; assay type: organism-based; set-up: dose 50 mg/kg, route oral; conditions: in vivo, po
How it was run: (§5)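 Female Sprague-Dawley rats, 10-12 weeks, n = 3 per schedule. Dosed 50 mg/kg by oral gavage every 8 h or every 12 h for 72 h. At the end of dosing, blood was sent to a clinical laboratory for complete blood counts, white cell differentials, electrolytes, glucose, renal function, liver enzymes and cholesterol.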

[27] = Inhibition of L-type calcium channel at verapamil site at 10 uM; how it was run: as §1
[28] = Inhibition of […] GABA-gated chloride channel at 10 uM; how it was run: as §1
[29] = system: Rattus norvegicus; assay: Toxicity in Plasmodium berghei NK65 infected Sprague-Dawley rat assessed as effect on renal function at 50 mg/kg, perorally administered every 8 hrs for 3 days; assay type: organism-based; set-up: dose 50 mg/kg, route oral; conditions: in vivo, po; how it was run: as §5
[30] = Metabolic stability in rat liver microsomes; assay type: ADME, Microsome
How it was run: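 Pooled female liver microsomes at 0.5 mg/ml in 0.1 M potassium phosphate pH 7.4, 3 mM MgCl2, 1 mM EDTA, with NADPH regenerating system (1 mM NADP+, 5 mM glucose-6-phosphate, 1 U/ml G6PDH). Preincubated 10 min at 37°C, then compound added to 1 μM final. Time points quenched with 3 volumes acetonitrile plus internal standard; parent quantified by LC/MS; half-life reported.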

**Q.** With `COC(=O)N1CCC(CN(C2Cc3cc(C#N)ccc3N(Cc3cncn3C)C2)S(=O)(=O)c2ccccn2)CC1` (stereo not given) as the compound, how does the inhibition [1] read?
**A.** inactive

**Q.** What about the Activity [2] of the same compound?
**A.** Non-toxic

**Q.** What about the inhibition [3] of the same compound?
**A.** inactive

**Q.** What about the Activity [4] of the same compound?
**A.** Non-toxic

**Q.** And the inhibition [5]?
**A.** inactive

**Q.** And the inhibition [6]?
**A.** inactive

**Q.** And the inhibition [7]?
**A.** inactive

**Q.** And the inhibition [8]?
**A.** inactive

**Q.** And the Papp A→B [9]?
**A.** 1.1 ×10⁻⁶ cm/s

**Q.** What about the half-life [10] of the same compound?
**A.** 17 min

**Q.** And the inhibition [11]?
**A.** inactive

**Q.** And the inhibition [12]?
**A.** inactive

**Q.** What about the inhibition [13] of the same compound?
**A.** inactive

**Q.** And the Activity [14]?
**A.** Non-toxic

**Q.** And the inhibition [15]?
**A.** inactive

**Q.** What about the Activity [16] of the same compound?
**A.** Active

**Q.** And the inhibition [17]?
**A.** inactive

**Q.** And the inhibition [18]?
**A.** inactive

**Q.** And the AUC [19]?
**A.** 10.9 µM·h

**Q.** And the inhibition [20]?
**A.** inactive

**Q.** And the inhibition [21]?
**A.** inactive

**Q.** And the Cmax [22]?
**A.** 4.5 µM

**Q.** What about the inhibition [23] of the same compound?
**A.** inactive

**Q.** What about the Activity [24] of the same compound?
**A.** Non-toxic

**Q.** And the inhibition [25]?
**A.** inactive

**Q.** What about the Activity [26] of the same compound?
**A.** Non-toxic

**Q.** And the inhibition [27]?
**A.** inactive

**Q.** And the inhibition [28]?
**A.** inactive

**Q.** And the Activity [29]?
**A.** Non-toxic

**Q.** What about the half-life [30] of the same compound?
**A.** 14 min
